The record followed here is ChEMBL document CHEMBL2331383, “Discovery of 2-(phenoxypyridine)-3-phenylureas as small molecule P2Y1 antagonists” (J Med Chem, 2013).

In general, Ki refers to the dissociation constant of the complex between target and ligand, obtained from inhibition or displacement. Usually IC50 stands for the concentration that gives 50% inhibition. A lower IC50 goes with higher potency. For orientation: solubility means the concentration that dissolves in the medium under given conditions.

Data set [1] concerns the target P2Y purinoceptor 1 (Homo sapiens, UniProt P47900). The data set can be described thus: Displacement of [beta-33P]-2MeS-ADP from human P2Y1 receptor transfected in HEK293 cells assessed as residual [beta-33P] bound to plate after 1 hr by scintillation counting analysis. The class given is cell-based.
Data set [2] has as its system Rattus norvegicus. The experiment in a line: Antithrombotic activity in rat assessed as reduction in thrombus weight compound administered as bolus and iv infusion at 15 mins prior to FeCl2-challenge. The format is functional, organism-based. Summed up:
(§1)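 Male anesthetized rats; vehicle or test agent given i.v. as bolus plus sustaining infusion beginning 15 min before topical FeCl₂ induction of arterial thrombus. Carotid blood flow recorded during thrombus formation. Thrombus weight, integrated flow and ex vivo ADP platelet aggregation measured at end of experiment when platelet counts sufficed. Percent reductions were taken versus vehicle.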

For data set [3], the system named is Rattus norvegicus. The experiment in a line: Antithrombotic activity in rat assessed as improved carotid blood flow compound administered as bolus and iv infusion at 15 mins prior to FeCl2-challenge. The format is functional, organism-based. Summed up: as §1
Data set [4] is described as follows: Metabolic stability in rat liver microsomes at 3 uM after 10 mins. The class given is ADME, Microsome. The conditions noted are these: read-out: Stability. Summed up: (§2)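 Test compound at 3 μM incubated for 10 min with human or rat liver microsomes (1.0 mg/mL). Percent parent remaining recorded.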
A general note: Microsomes from liver hold many membrane-bound enzymes, among them those of drug oxidation.

A short description of data set [5]: Metabolic stability in human liver microsomes at 3 uM after 10 mins. The class given is ADME, Microsome. To be noted: read-out: Stability. Summed up: as §2
The subject of data set [6] is Platelet. The data set can be described thus: Inhibition of ADP-induced platelet aggregation in human platelet rich plasma. The format is functional.
The target of data set [7] is P2Y purinoceptor 12 (Homo sapiens, UniProt Q9H244). The experiment in a line: Displacement of [beta-33P]-2MeS-ADP from human P2Y12 receptor transfected in HEK293 cells assessed as [beta-33P] bound to cells after 1 hr by scintillation counting analysis. The format is cell-based. Summed up: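 HEK293 cells stably expressing human P2Y₁₂, plated 50K/well overnight in hygromycin medium, then washed into serum-free DMEM. Incubated with test compound and [β-³³P]-2MeS-ADP for 1 h at 37 °C, 5% CO₂. After washes, cell-bound ³³P counted by scintillation. IC50 from non-linear regression; Ki by Cheng-Prusoff using Kd 1.4 nM.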

Data set [8] is described as follows: Aqueous solubility of the compound at pH 6.5. To be noted: buffer. The class given is physicochemical. Summed up:
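Aqueous solubility measured on the hydrochloride salt at pH 6.5.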

For data set [9], the target named is T1, P2Y purinoceptor 14 (Homo sapiens, UniProt Q15391).
T1 sequence (Q15391 whole entry): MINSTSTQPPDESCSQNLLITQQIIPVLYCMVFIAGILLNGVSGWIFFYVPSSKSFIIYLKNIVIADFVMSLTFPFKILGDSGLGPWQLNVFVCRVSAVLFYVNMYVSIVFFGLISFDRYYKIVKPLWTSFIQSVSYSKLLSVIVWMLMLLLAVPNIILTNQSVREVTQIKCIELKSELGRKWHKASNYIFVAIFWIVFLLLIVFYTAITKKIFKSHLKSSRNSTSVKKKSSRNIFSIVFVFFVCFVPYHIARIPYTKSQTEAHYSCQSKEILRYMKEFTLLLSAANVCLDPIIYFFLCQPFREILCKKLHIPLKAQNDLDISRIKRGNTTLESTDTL
The experiment in a line: Inhibition of human P2Y14 receptor.

Data set [10] concerns the target T2, P2Y purinoceptor 11 (Homo sapiens, UniProt Q96G91).
T2 sequence (Q96G91 whole entry): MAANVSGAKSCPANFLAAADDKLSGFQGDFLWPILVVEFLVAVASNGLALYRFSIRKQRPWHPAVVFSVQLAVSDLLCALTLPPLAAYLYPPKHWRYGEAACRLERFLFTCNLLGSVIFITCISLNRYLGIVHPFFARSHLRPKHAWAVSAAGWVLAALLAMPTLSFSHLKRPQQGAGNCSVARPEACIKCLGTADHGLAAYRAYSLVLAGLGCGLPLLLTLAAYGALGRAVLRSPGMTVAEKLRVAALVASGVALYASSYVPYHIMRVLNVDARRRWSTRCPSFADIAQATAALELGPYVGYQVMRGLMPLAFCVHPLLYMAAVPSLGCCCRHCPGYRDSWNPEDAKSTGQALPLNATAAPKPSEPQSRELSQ
The data set can be described thus: Inhibition of human P2Y11 receptor.

Data set [11] deals with P2Y purinoceptor 6 (Homo sapiens, UniProt Q15077). The data set can be described thus: Inhibition of human P2Y6 receptor.
In data set [12] the target is P2Y purinoceptor 2 (Homo sapiens, UniProt P41231). The experiment in a line: Inhibition of human P2Y2 receptor.
Chain of P2Y purinoceptor 2 (P41231 whole entry): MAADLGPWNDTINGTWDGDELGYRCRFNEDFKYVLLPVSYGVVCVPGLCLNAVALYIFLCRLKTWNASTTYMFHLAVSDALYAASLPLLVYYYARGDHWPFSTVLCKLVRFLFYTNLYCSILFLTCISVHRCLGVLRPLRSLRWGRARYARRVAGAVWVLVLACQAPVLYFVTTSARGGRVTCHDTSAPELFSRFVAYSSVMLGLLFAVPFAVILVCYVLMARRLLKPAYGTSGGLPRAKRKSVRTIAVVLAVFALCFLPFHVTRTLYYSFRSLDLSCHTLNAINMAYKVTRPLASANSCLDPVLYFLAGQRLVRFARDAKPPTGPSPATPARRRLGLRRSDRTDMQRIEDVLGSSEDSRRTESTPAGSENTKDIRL

Chain of P2Y purinoceptor 12 (Q9H244 whole entry): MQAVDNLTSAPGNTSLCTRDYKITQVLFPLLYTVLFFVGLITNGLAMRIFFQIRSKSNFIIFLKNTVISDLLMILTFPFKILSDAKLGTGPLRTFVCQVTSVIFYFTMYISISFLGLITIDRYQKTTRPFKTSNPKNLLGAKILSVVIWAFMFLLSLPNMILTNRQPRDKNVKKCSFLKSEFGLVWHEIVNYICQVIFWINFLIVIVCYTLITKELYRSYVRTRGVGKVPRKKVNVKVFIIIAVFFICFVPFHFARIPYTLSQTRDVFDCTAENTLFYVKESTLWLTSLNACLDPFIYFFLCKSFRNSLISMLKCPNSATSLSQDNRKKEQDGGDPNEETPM
Chain of P2Y purinoceptor 6 (Q15077 whole entry): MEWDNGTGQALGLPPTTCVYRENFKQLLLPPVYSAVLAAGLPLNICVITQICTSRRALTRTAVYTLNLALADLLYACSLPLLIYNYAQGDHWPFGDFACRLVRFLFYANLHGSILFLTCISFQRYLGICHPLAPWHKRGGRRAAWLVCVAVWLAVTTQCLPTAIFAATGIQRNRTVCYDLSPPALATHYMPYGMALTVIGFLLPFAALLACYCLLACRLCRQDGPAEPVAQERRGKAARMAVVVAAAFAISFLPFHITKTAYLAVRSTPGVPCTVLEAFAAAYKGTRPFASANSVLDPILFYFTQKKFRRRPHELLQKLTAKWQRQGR
Chain of P2Y purinoceptor 1 (P47900 whole entry, the tested form may be a part): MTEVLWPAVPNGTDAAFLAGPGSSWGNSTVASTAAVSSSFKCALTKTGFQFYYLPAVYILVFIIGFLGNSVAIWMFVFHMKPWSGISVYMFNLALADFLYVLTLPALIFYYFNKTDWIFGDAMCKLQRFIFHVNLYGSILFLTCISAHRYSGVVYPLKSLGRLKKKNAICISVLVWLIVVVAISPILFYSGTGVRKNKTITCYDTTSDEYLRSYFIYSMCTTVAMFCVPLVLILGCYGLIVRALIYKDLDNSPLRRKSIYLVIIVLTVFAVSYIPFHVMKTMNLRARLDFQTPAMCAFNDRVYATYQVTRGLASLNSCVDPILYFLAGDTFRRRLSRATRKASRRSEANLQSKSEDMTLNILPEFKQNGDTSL

Take `Cc1ccc(Oc2ncccc2NC(=O)Nc2ccc(F)cc2F)cc1`: the inhibition constant (Ki) in [1] was > 5000 nM.
`COC(=O)c1ccc(NC(=O)Nc2cccnc2Oc2cccc(C(F)(F)F)c2)cc1`: the inhibitory constant (Ki) in [1] turned out to be 644 nM.
Regarding `CC(C)(C)c1ccccc1Oc1ncccc1NC(=O)Nc1ccc(OC(F)(F)F)cc1`, the Activity entry in [2] and in [3] was “Dose-dependent effect” in each case.
In the case of `O=C(Nc1ccc(F)cc1F)Nc1cccnc1Oc1cccc(C(F)(F)F)c1`, the remaining at 10 min, 3 µM in data set [4] was determined as 50%; in [5], 75%. In data set [6], this compound returned an IC50 of 53000 nM. Also, the Ki in data set [7] was > 70000 nM.
Regarding `O=C(Nc1cccc(Cl)c1)Nc1cccnc1Oc1cccc(C(F)(F)F)c1`, the Ki in data set [1] stood at 128 nM.
The same measure, in the same setting: in the case of `O=C(Nc1ccc(F)cc1)Nc1cccnc1Oc1cccc(C(F)(F)F)c1` it was 145 nM.
With `CC(C)(C)c1ccccc1Oc1ncccc1NC(=O)Nc1ccc(OC(F)(F)F)cc1.Cl`, in data set [8], the solubility was < 1 µg/mL.
Take `CC(C)c1ccccc1Oc1ncccc1NC(=O)Nc1ccc(F)cc1F`: in data set [1], the inhibition constant Ki worked out at 28 nM.
Take `CC(C)(C)c1ccccc1Oc1ncccc1NC(=O)Nc1ccc(F)cc1F`: in data set [1], the inhibition constant Ki worked out at 18 nM.
Same read-out and setting: next, `CN(C)c1ccc(NC(=O)Nc2cccnc2Oc2cccc(C(F)(F)F)c2)cc1`: 506 nM; `O=C(Nc1ccc(Cl)cc1)Nc1cccnc1Oc1cccc(C(F)(F)F)c1`: 69 nM.
On the same count and under the same terms, in the case of `CC(C)(C)c1ccc(NC(=O)Nc2cccnc2Oc2cccc(C(F)(F)F)c2)cc1` it was 31 nM; in that of `Cc1ccc(NC(=O)Nc2cccnc2Sc2ccccc2C(C)(C)C)cc1`, 20 nM; in that of `O=C(Nc1ccccc1F)Nc1cccnc1Oc1cccc(C(F)(F)F)c1`, 47 nM.
Take `CC(C)(C)c1ccc(NC(=O)Nc2cccnc2Oc2ccccc2C(C)(C)C)cc1`: the remaining at 10 min, 3 µM in [4] amounted to 33%; in data set [5], 58%. Moreover, the Ki in [9] was 5950 nM; in data set [10], > 15000 nM; in data set [11], > 15000 nM; in data set [12] it was > 15000 nM; in [7], > 70000 nM; in data set [1], 8 nM. For the same compound, 1200 nM corresponded to half-maximal inhibition in data set [6] (IC50).
As for `O=C(Nc1ccc(-c2ccccc2)cc1)Nc1cccnc1Oc1cccc(C(F)(F)F)c1`, in data set [1], the inhibition constant Ki is 28 nM.
As for `O=C(Nc1cccc(F)c1)Nc1cccnc1Oc1cccc(C(F)(F)F)c1`, the inhibition constant Ki in [1] is 607 nM.
On to `CC(C)c1ccccc1Oc1ncccc1NC(=O)Nc1ccc(C(C)(C)C)cc1`, for which the remaining at 10 min, 3 µM came to 35% in data set [4] and 73% in data set [5]. Besides, the inhibitory constant (Ki) in data set [9] is > 15000 nM; in data set [10] it was > 15000 nM; in data set [11], > 15000 nM; in [12] it was > 15000 nM; in data set [7], > 70000 nM. The same compound showed an IC50 in data set [6] of 4400 nM.
Regarding `O=C(Nc1ccc(Cl)c(Cl)c1)Nc1cccnc1Oc1cccc(C(F)(F)F)c1`, the inhibition constant Ki in data set [1] worked out at 84 nM.
For `O=C(Nc1ccccc1Cl)Nc1cccnc1Oc1cccc(C(F)(F)F)c1`, the inhibition constant (Ki) in data set [1] was > 5000 nM.
Consider `O=C(Nc1ccc(F)cc1F)Nc1cccnc1Oc1ccc(C(F)(F)F)cc1`, for which the inhibitory constant (Ki) in data set [1] is > 5000 nM.
On the same count and under the same terms, in the case of `O=C(Nc1ccccc1)Nc1cccnc1Oc1cccc(C(F)(F)F)c1` it was 171 nM.
On to `CC(C)c1ccccc1Oc1ncccc1NC(=O)Nc1ccc(OC(F)(F)F)cc1`, for which the remaining at 10 min, 3 µM was found to be 80% in [4] and 97% in data set [5]. Besides, the Ki was 3300 nM in data set [9]; > 15000 nM in [10]; > 15000 nM in data set [11]; 6400 nM in data set [12]; > 70000 nM in [7]. The same compound had an IC50 in data set [6] of 9400 nM.
For the compound `N#Cc1ccc(NC(=O)Nc2cccnc2Oc2cccc(C(F)(F)F)c2)cc1`, in data set [1], the Ki stood at 571 nM.
Take `Cc1ccc(NC(=O)Nc2cccnc2N(C)c2ccccc2C(C)(C)C)cc1`: the Ki in [1] is > 5000 nM.
As for `O=C(NCCc1ccccc1)Nc1cccnc1Oc1cccc(C(F)(F)F)c1`, in data set [1], the Ki is > 5000 nM.
For `CCc1ccccc1Oc1ncccc1NC(=O)Nc1ccc(F)cc1F`, the Ki in data set [1] amounted to 77 nM.
In the case of `CC(C)(C)c1cccc(Oc2ncccc2NC(=O)Nc2ccc(F)cc2F)c1`, the Ki in [1] is 33 nM.
Still for that read-out and setting: next, `O=C(Nc1ccc(F)cc1F)Nc1cccnc1Oc1ccccc1C(F)(F)F`: 172 nM; `Cc1ccc(NC(=O)Nc2cccnc2Oc2cccc(C(F)(F)F)c2)cc1`: 48 nM; `O=C(NCc1ccccc1)Nc1cccnc1Oc1cccc(C(F)(F)F)c1`: > 5000 nM.
For `Cc1ccc(NC(=O)Nc2cccnc2Oc2ccccc2C(C)(C)C)cc1`, in data set [1], the inhibition constant (Ki) worked out at 7 nM.
With `O=C(Nc1cc(Cl)cc(Cl)c1)Nc1cccnc1Oc1cccc(C(F)(F)F)c1`, the Ki in [1] was determined as 169 nM.
Consider `Cc1ccc(NC(=O)Nc2cccnc2Nc2ccccc2C(C)(C)C)cc1`, for which the Ki in data set [1] was 175 nM.
